We go through 15 compounds from ChEMBL document CHEMBL1121660, “Haloacetamido analogues of 2-amino-2-deoxy-D-mannose. Syntheses and effects on tumor-bearing mice” (J Med Chem, 1981).

The test system of data set [1] is Mus musculus. The data set is described as follows: In vivo chemotherapy of Ehrlich tumor in B6D2F1 mice at a dose of 0.42 (mmol/kg)/day expressed as number days after tumor challenge. The format is functional.
For data set [2], the system named is L1210. The data set is described as follows: Percent of control (thymidine incorporation in vitro) at 2.5 mM in L1210 leukemia cells in vitro of B6D2F1 mice. The format is functional, Mus musculus.
In data set [3] the test system is Mus musculus. The data set is described as follows: In vivo chemotherapy of Ehrlich tumor in B6D2F1 mice at a dose of 0.42 (mmol/kg)/day was expressed as number of survivors on 60-day/number of treated;0/8. Type of data set: functional.
For data set [4], the system named is Mus musculus. The data set is described as follows: In vivo chemotherapy of Ehrlich tumor in B6D2F1 mice at a dose of 3.2 (mmol/kg)/day was expressed as number of survivors on 60-day/number of treated;2/4. The format is functional.
Data set [5] concerns Mus musculus. The data set is described as follows: In vivo chemotherapy of Ehrlich tumor in B6D2F1 mice at a dose of 3.2 (mmol/kg)/day expressed as number days after tumor challenge. The format is functional.
Data set [6] concerns Mus musculus. The data set is described as follows: In vivo chemotherapy of Ehrlich tumor in B6D2F1 mice at a dose of 2.5 (mmol/kg)/day was expressed as number of survivors on 60-day/number of treated; 5/8. The format is functional.
Data set [7] has as its system Mus musculus. The data set is described as follows: In vivo chemotherapy of Ehrlich tumor in B6D2F1 mice at a dose of 2.5 (mmol/kg)/day was expressed as number of survivors on 60-day/number of treated; 3/8. The format is functional.
Data set [8] is described as follows: Compound was tested for lethal dose administered in single dose intraperitoneally that killed 50% of the animals. The format is ADME, organism-based. The conditions noted are these: mouse, in vivo, ip.
Data set [9] deals with L1210. The data set is described as follows: Compound was tested for concentration that inhibited thymidine incorporation in vitro by 50%. Type of data set: functional, cell-based, Mus musculus. In a few lines: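 Ascites L1210 cells from DBA/2 passage hosts (harvested 5 days after ip implant of 10⁶ cells), washed in 0.85% NaCl and suspended at 2 × 10⁷/mL in RPMI-1640. Exposed 1 h at 37 °C in RPMI-1640 with 10% FBS; tetra-O-acetates added from ethanol solution, free sugars dissolved directly in medium. Cells washed and plated, then pulsed with [³H]thymidine (1.0 μCi/well) for 15 h. TCA-washed cells counted by scintillation. Ethanol-matched controls. IC50 reported as mean ± SE (≥3 determinations) or range (2).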
Background: Uptake of a labelled nucleoside into DNA is a usual measure of proliferation.

For data set [10], the system named is Mus musculus. The data set is described as follows: In vivo chemotherapy of Ehrlich tumor in B6D2F1 mice at a dose of 3.7 (mmol/kg)/day was expressed as number of survivors on 60-day/number of treated; 1/5. Type of data set: functional.
Data set [11] deals with Mus musculus. The data set is described as follows: In vivo chemotherapy of Ehrlich tumor in B6D2F1 mice at a dose of 3.7 (mmol/kg)/day expressed as number days after tumor challenge. The format is functional.
Data set [12] has as its system Mus musculus. The data set is described as follows: In vivo chemotherapy of Ehrlich tumor in B6D2F1 mice at a dose of 0.42 (mmol/kg)/day was expressed as number of survivors on 60-day/number of treated; 0/5. The format is functional.
For data set [13], the system named is Mus musculus. The data set is described as follows: In vivo chemotherapy of Ehrlich tumor in B6D2F1 mice at a dose of 0.12 (mmol/kg)/day expressed as number days after tumor challenge. The format is functional.
The subject of data set [14] is Mus musculus. The data set is described as follows: In vivo chemotherapy of Ehrlich tumor in B6D2F1 mice at a dose of 0.71 (mmol/kg)/day was expressed as number of survivors on 60-day/number of treated; 1/8. Type of data set: functional.
The subject of data set [15] is Mus musculus. The data set is described as follows: In vivo chemotherapy of Ehrlich tumor in B6D2F1 mice at a dose of 0.71 (mmol/kg)/day was expressed as number of survivors on 60-day/number of treated; 8/8. Type of data set: functional.
Data set [16] has as its system Mus musculus. The data set is described as follows: In vivo chemotherapy of Ehrlich tumor in B6D2F1 mice at a dose of 0.35 (mmol/kg)/day expressed as number days after tumor challenge. Type of data set: functional.
Data set [17] relates to Mus musculus. The data set is described as follows: In vivo chemotherapy of Ehrlich tumor in B6D2F1 mice at a dose of 0.71 (mmol/kg)/day was expressed as number of survivors on 60-day/number of treated; 4/8. The format is functional.
The subject of data set [18] is Mus musculus. The data set is described as follows: In vivo chemotherapy of Ehrlich tumor in B6D2F1 mice at a dose of 0.22 (mmol/kg)/day was expressed as number of survivors on 60-day/number of treated; 4/4.
The subject of data set [19] is Mus musculus. The data set is described as follows: In vivo chemotherapy of Ehrlich tumor in B6D2F1 mice at a dose of 0.13 (mmol/kg)/day was expressed as number of survivors on 60-day/number of treated; 3/8. The format is functional.
The subject of data set [20] is Mus musculus. The data set is described as follows: In vivo chemotherapy of Ehrlich tumor in B6D2F1 mice at a dose of 0.19 (mmol/kg)/day was expressed as number of survivors on 60-day/number of treated; 1/8. Type of data set: functional.
Data set [21] has as its system Mus musculus. The data set is described as follows: In vivo chemotherapy of Ehrlich tumor in B6D2F1 mice at a dose of […] (mmol/kg)/day expressed as number days after tumor challenge. Type of data set: functional.
Data set [22] relates to Mus musculus. The data set is described as follows: In vivo chemotherapy of Ehrlich tumor in B6D2F1 mice at a dose of 0.13 (mmol/kg)/day expressed as number days after tumor challenge. The format is functional.
Data set [23] relates to Mus musculus. The data set is described as follows: In vivo chemotherapy of Ehrlich tumor in B6D2F1 mice at a dose of 0.22 (mmol/kg)/day expressed as number days after tumor challenge. The format is functional.
Data set [24] deals with Mus musculus. The data set is described as follows: In vivo chemotherapy of Ehrlich tumor in B6D2F1 mice at a dose of 0.19 (mmol/kg)/day expressed as 60-day survivors (number of survivors/number of treated); 1/8. Type of data set: functional.

In turn, `O=C(CF)NC1C(O)OC(CO)C(O)C1O` (stereo in doubt; form 1) returned a Days in the data set with Mus musculus [1] of 2. For the same compound, the “Thymidine incorporation (% of control)” value with L1210 [2] was found to be 93%. Besides, the Survivors in the data set on Mus musculus [3] was determined as 0.

With `O=C(CBr)NC1C(O)OC(CO)C(O)C1O` (stereo in doubt; form 1), the results for the Survivors in the data set on Mus musculus [4], with Mus musculus [6] and in the data set on Mus musculus [7] were 2, 5 and 3, respectively. In the data set on L1210 [2], the “Thymidine incorporation (% of control)” value is recorded as 79%. Moreover, the Days in the data set with Mus musculus [5] is reported as 4. The LD50 (usually the dose at which mortality reaches 50%) in data set [8] was more than 3200 µmol/kg.

`CC(=O)OCC1OC(OC(C)=O)C(NC(=O)CCl)C(OC(C)=O)C1OC(C)=O` (stereo in doubt; form 1): the IC50 (in general, the concentration at which inhibition is half-maximal) with L1210 [9] (l1210) was 220 µM.

On to `O=C(CCl)NC1C(O)OC(CO)C(O)C1O` (stereo in doubt; form 1), for which the “Thymidine incorporation (% of control)” value in the data set on L1210 [2] was determined as 51%.

In turn, `CC(=O)OCC1OC(OC(C)=O)C(NC(=O)CBr)C(OC(C)=O)C1OC(C)=O` (stereo in doubt; form 1) showed an LD50 in [8] of 240 µmol/kg.

As for `CC(=O)OCC1OC(OC(C)=O)C(NC(=O)CF)C(OC(C)=O)C1OC(C)=O` (stereo in doubt; form 2), the IC50 in the data set with L1210 [9] (Mus musculus, L1210) was more than 1000 µM.

Consider `O=C(CBr)NC1C(O)OC(CO)C(O)C1O` (stereo in doubt; form 2), for which the “Thymidine incorporation (% of control)” value in the data set on L1210 [2] was 68%.

In turn, `CC(=O)OCC1OC(OC(C)=O)C(NC(=O)CCl)C(OC(C)=O)C1OC(C)=O` (stereo in doubt; form 2) gave an IC50 in the data set with L1210 [9] (l1210) of 425 µM.

`O=C(CCl)NC1C(O)OC(CO)C(O)C1O` (stereo in doubt; form 2) registered a Survivors in the data set with Mus musculus [10] of 1. Further, the Days in the data set on Mus musculus [11] amounted to 4.

`CC(=O)OCC1OC(OC(C)=O)C(NC(=O)CBr)C(OC(C)=O)C1OC(C)=O` (stereo in doubt; form 2) returned an IC50 in the data set on L1210 [9] (l1210) of 6.5 µM.

On to `CC(=O)OCC1OC(OC(C)=O)C(NC(=O)CF)C(OC(C)=O)C1OC(C)=O` (stereo in doubt; form 3), for which the Survivors with Mus musculus [12] worked out at 0. Moreover, in the data set with Mus musculus [13], the Days is reported as 1.

Turning to `O=C(CBr)NC1C(O)OC(CO)C(O)C1O` (stereo in doubt; form 3), in the data set on L1210 [2], the “Thymidine incorporation (% of control)” value is 95%.

In the case of `CC(=O)OCC1OC(OC(C)=O)C(NC(=O)CCl)C(OC(C)=O)C1OC(C)=O` (stereo in doubt; form 3), the Survivors with Mus musculus [14] was 1; in the data set on Mus musculus [15] it was 8; in the data set with Mus musculus [17] it was 4. The compound also gave a Days in the data set on Mus musculus [16] of 3. The compound further had a 50% lethal dose (LD50) in data set [8] of 1600 µmol/kg. In the data set with L1210 [9] (l1210), the midpoint of inhibition, the IC50, lay at 143 µM.

On to `O=C(CCl)NC1C(O)OC(CO)C(O)C1O` (stereo in doubt; form 3), for which the “Thymidine incorporation (% of control)” value in the data set with L1210 [2] worked out at 97%.

As to `CC(=O)OCC1OC(OC(C)=O)C(NC(=O)CBr)C(OC(C)=O)C1OC(C)=O` (stereo in doubt; form 3), the Survivors in the data set on Mus musculus [18] was 4; in the data set with Mus musculus [19], 3; in the data set on Mus musculus [20] it was 1; in the data set on Mus musculus [24], 1. Besides, the Days was 3 in the data set with Mus musculus [21], 1 in the data set on Mus musculus [22] and 1 with Mus musculus [23]. Also, half-maximal inhibition with L1210 [9] (Mus musculus, L1210) (IC50) was put at 9.4 µM.
